Molecules are shown by their SMILES.

The target in one test is HIV-1 IN (WT) (Human immunodeficiency virus type 1 group M subtype B, UniProt P12497). The test is described as follows: biochemical.
The next test deals with A128T mutant HIV-1 IN (Human immunodeficiency virus type 1 group M subtype B, UniProt P12497, A1275T). Put plainly: HTRF-based aberrant IN multimerization assay, A128T mutant IN. The class given is biochemical. A general note: TR-FRET usually uses a lanthanide donor and a delayed reading to cut background.
The next test deals with HIV-1 integrase (IN) (Human immunodeficiency virus type 1 group M subtype B, UniProt P12497). Put plainly: HTRF-based LEDGF/p75-dependent integration assay. The test is classed as biochemical. The settings on record: for activity in the LEDGF/p75-dependent integration assay: at concentrations up to 100 μM. In outline: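 Homogeneous time-resolved fluorescence read-out of integration in the presence of LEDGF/p75. Reactions run in neutral buffer, so carboxylic acid test compounds are present as the carboxylate anion. The format is said to detect integrase inhibitors acting by different mechanisms.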

In the case of `Cn1c(C(OC(C)(C)C)C(=O)O)c(-c2ccc3c(c2)CCCO3)c2ccccc21` (stereo not drawn) [Compound 5c], the figures for the IC50 against HIV-1 IN (WT) and at A128T mutant HIV-1 IN were 16.1 ± 2 µM and 16 ± 1.4 µM, respectively.

Regarding `Cn1c(CC(OC(C)(C)C)C(=O)O)c(-c2ccccc2)c2ccccc21` (stereo not drawn) [Compound 10], at HIV-1 integrase (IN), the IC50 was above 100 µM and the “activity in the LEDGF/p75-dependent integration assay” value is “failed to show any activity”.

Consider `COc1ccc(-n2c(C(OC(C)(C)C)C(=O)O)c(C)c3ccccc32)cc1` (stereo not drawn) [Compound 15], for which, at HIV-1 integrase (IN), the IC50 is above 100 µM and the “activity in the LEDGF/p75-dependent integration assay” value was “failed to show any activity”.

By IC50 is commonly meant the concentration needed to halve the response being measured. A low value points to higher potency.
